Screening results: PubChem BioAssay, several laboratories
GSK3B inh: human GSK3beta kinase inhibition. AID 2097. GST-GSK3beta kinase, ADP-Glo luminescence, 60 min; stronger effect = lower value. activity score (negative = inhibition), % at 10 µM. 0.038% of 300,000 active. P49841;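 active = more than half of replicate wells score below -50%, meaning over 50% inhibition versus plate controls; inconclusive = some replicates but at most half score below -50%; inactive = no replicate scores below -50%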;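 note: 0% = median DMSO wells and -100% = median GW8510 positive control wells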
Target sequence (P49841 whole entry, looked up): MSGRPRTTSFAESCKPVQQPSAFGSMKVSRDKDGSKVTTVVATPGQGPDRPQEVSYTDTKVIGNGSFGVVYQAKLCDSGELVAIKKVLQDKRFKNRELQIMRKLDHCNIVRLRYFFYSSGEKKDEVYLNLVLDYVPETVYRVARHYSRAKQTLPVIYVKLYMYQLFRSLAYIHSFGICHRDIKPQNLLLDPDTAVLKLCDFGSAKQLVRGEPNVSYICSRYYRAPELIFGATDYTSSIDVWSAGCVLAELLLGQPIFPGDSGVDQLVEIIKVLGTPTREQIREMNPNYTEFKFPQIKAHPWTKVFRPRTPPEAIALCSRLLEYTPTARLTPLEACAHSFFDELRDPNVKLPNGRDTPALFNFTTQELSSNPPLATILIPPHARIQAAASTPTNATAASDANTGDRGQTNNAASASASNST
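Test system: GST-tagged human GSK3beta kinase, cell-free; evaluation: activity score scaled between in-plate DMSO and GW8510 controls; measured by: ADP-Glo luminescence; incubation: 60 min reaction, RT; benchmarks: DMSO and 20 µM GW8510; reagent: peptide substrate plus 25 µM ATP (final); medium: Tris/MgCl2 kinase buffer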
Rce1 inh: blocks yeast Ras-converting enzyme; yeast membranes, quenched prenylated peptide cleavage fluorescence; calls only; 0.27% of 290,000 active; AID 2563;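 active = fall in fluorescence gain of 50% or more versus controls, with final raw signal at or below 3038400; inconclusive = same 50% fall but final raw signal above 3038400; inactive = fall in fluorescence gain under 50%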;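 note: plate controls were neutral control wells for no effect and wells lacking membranes for full effect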
GSK3 alpha inh: human GSK-3 alpha kinase inhibition. P49840. ADP-Glo luminescence, 60 min. inhibition, % at 10 µM. 0.1% of 320,000 active;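 active = more than half of replicates show inhibition above 20%; inconclusive = some but at most half of replicates above 20% inhibition; inactive = no replicate shows inhibition above 20%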;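 note: GST-tagged GSK-3 alpha with peptide substrate and 25 µM ATP; 0% = DMSO neutral wells and 100% = GW8510 positive control wells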
Lipid droplet: hepatic lipid droplet formation modulation. AML12 mouse hepatocytes, oleate lipid droplets, BODIPY imaging. inhibition, % at 6.5 µM. 0.4% of 240,000 active. AID 1656;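 active = lipid droplet intensity inhibited by at least 50%, with more than 500 cells counted; inconclusive = wells with under 300 cells, treated as cytotoxic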
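Assay system: AML12 mouse liver cells | Compound: 6.5 µM single-point dosing | Schedule: Overnight exposure | Technique: Fluorescence imaging, 20x objective, two fields per well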
STK33 kinase inh: inhibitors of human STK33 kinase; purified STK33, MBP phosphorylation, ADP-Glo luminescence; inhibition, % at 10 µM; 0.073% of 320,000 active;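 active = inhibition at or above 25%, using the most active replicate where run in duplicate; inactive = inhibition below 25%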
HSV replic up: increases HSV replication in cells | HSV replication augmentation in cells, fold increase | maximum fold increase | 0.005% of 220,000 active | AID 1956; in the data active = maximum fold increase above about 1.5; inconclusive = no clear call, values can overlap the other calls; tested in PC3 cells
* marks the source's active call; other numbers are inactive results; i = inactive; ? = inconclusive; . = not tested or not shown; + = active, no number. Rows were chosen to be rich in hits. Some 0.7% of all compounds tested hit in one or more screens of this group.

SMILES	GSK3B inh	Rce1 inh	GSK3 alpha inh	Lipid droplet	STK33 kinase inh	HSV replic up
C/C(CC(=O)NCc1ccco1)=N\NC(=O)c1ccc(Cl)cc1Cl	0	i	-2	-10	-1	.
Cc1cc(C)n2cc(CSc3ncccc3C(=O)O)nc2n1	4	+	-1	.	-1	i
CN(C)Cc1c(O)ccc2c1O/C(=C\C=C\c1ccccc1)C2=O	-54*	i	46	-12	8	.
Cc1nn(CC(=O)N(C)Cc2ccccc2)c(=O)c2cccn12	0	i	-1	-4	-2	.
Cc1nn(-c2ccccc2)c2nc(N)c(C(N)=O)cc12	3	+	2	0	4	.
COc1ccc2c(c1)c1ncn(CCN3CCCC3)c(=O)c1n2C	1	+	0	.	2	i
CCn1c(-c2cccs2)nc2ccccc21	3	+	-2	-4	-1	i
Cc1cc(/C=c2\sc3nc4ccccc4n3c2=O)c(C)n1-c1ccc(C(=O)O)cc1	3	i	.	9	.	i
COC(C/C=C\C(=O)[C@H](C)OCc1ccccc1)OC	-3	+	0	.	-2	i
O=C1NCCCc2c1oc1ccc(O)cc21	-78*	i	95*	.	80*	i
CC[C@H](C)[C@H](NC(N)=O)C(=O)Nc1ccccc1F	1	i	0	-1	0	i
Oc1ccc(-c2nc3ncccn3c2Nc2ccc3c(c2)OCO3)cc1	-1	i	53*	-8	2	i
CCC(Oc1ccccc1)C(=O)Nc1ncc([N+](=O)[O-])s1 (stereo unspecified)	3	i	-4	8	0	i
O=C(COc1ccc(Cl)cc1)NCCNc1ccc([N+](=O)[O-])cc1	-3	i	-1	-14	0	.
O=c1cc(-c2ccccc2)c2c(O)cc(O)cc2o1	-58*	i	72*	-1	1	.
C/C=C(/C)C(=O)O[C@H]1[C@@H](O)c2c(ccc3ccc(=O)oc23)OC1(C)C	-2	+	1	-7	-1	i
COc1ccccc1N=c1oc2cc(O)ccc2cc1C(=O)NCC1CCCO1 (stereo unspecified)	1	i	0	.	-3	i
COc1ccc(C(=O)OCC(=O)NCc2ccc3c(c2)OCO3)cc1S(=O)(=O)N1CCOCC1	.	.	-2	.	-1	.
CS(=O)(=O)Nc1ccc(-c2cc(/C=C3\SC(N)=NC3=O)c[nH]c2=O)cc1	-2	i	37	1	39*	.
N#Cc1c(-c2ccccc2Cl)c2c([nH]c1=O)-c1ccccc1OC2	-10	i	55*	-44	3	i
COc1nc(NCCN2CCOCC2)nc(Nc2ccc([N+](=O)[O-])cc2)n1	5	i	3	5	1	i
O=C1N/C(=N/S(=O)(=O)Cc2ccccc2)S/C1=C/c1ccc2c(c1)OCO2	-3	i	71*	6	15	i
Cc1ccc(/C=C2/Sc3ccc(C(=O)NCCN4CCOCC4)cc3NC2=O)cc1	-3	i	-2	-5	-1	.
CCOC(=O)c1c(C)[nH]c(N=Nc2ccc(C)cc2C)c1C	1	i	6	.	-1	i
CCN(CC)CCNC(=O)c1cc2c(=O)n(C)c3ccccc3c2s1	-4	+	1	-4	2	.
SMILES	GSK3B inh	Rce1 inh	GSK3 alpha inh	Lipid droplet	STK33 kinase inh	HSV replic up
COc1ccc(-c2cnc(SCC(=O)Nc3cc(C)on3)n2Cc2ccco2)cc1	1	i	-1	-5	-2	.
CCN(CC)Cc1c(C(=O)N/N=C/c2cccs2)nnn1-c1nonc1N	-3	i	76*	-24	-1	.
COc1ccccc1N1CCN(c2ncc(C(=O)N3CCN(c4cccc(Cl)c4)CC3)c3ccccc23)CC1	-4	+	-2	-11	-1	i
O=C(c1cc(-c2ccccc2)nc2ccccc12)N1CCN(c2ccccn2)CC1	0	+	-2	-20	0	i
CCC(C(=O)NCCCN1CC(C)CC(C)C1)n1nc(C)c2sc3ccccc3c2c1=O (stereo unspecified)	0	i	3	-16	0	.
COc1ccccc1NC(=S)NCc1ccc2c(c1)OCO2	-5	i	3	-1	1	i
CCNC(=S)NNC(=O)CCn1cc(C)cn1	0	+	0	0	0	i
Cc1cccc(C(=O)N[C@H](C(=O)OCC(=O)NC(=O)c2cccn2C)C(C)C)c1	-3	i	0	-3	-2	i
CCOC(=O)c1nnn(-c2nonc2N)c1-c1ccc(OCC)cc1	-35	i	50*	8	0	i
